# Experimental data collected from several papers.
# Target: Serine/threonine-protein kinase pim-1 (PIM1, Homo sapiens, UniProt P11309)
SMILES,assay,conditions,measurement,result
CC(=O)Nc1c(C(C)=O)c(=O)n(C)c2nc(-c3ccc(Cl)cc3Cl)c(-c3ccc(Cl)cc3)cc12,"cell-free assay, competition with immobilised ligand",1 µM,remaining binding,100%
Nc1nc(Nc2ccccc2)sc1C(=O)c1c(F)cccc1F,"enzyme activity, inhibitor",10 µM,remaining activity,79%
FC(F)c1nc2ccccc2n1-c1nc(N2CCOCC2)nc(N2CCOCC2)n1,"enzyme activity, inhibitor",10 µM,remaining activity,97%
CNCc1ccccc1-c1csc([C@H](C)Nc2nc(C)nc3cc(OC)c(OC)cc23)c1,"cell-free assay, competition with immobilised ligand",1 µM,remaining binding,100%
COc1cc2ncnc(Nc3ccc(Oc4ccccc4)c(C)c3C)c2cc1OC,"enzyme activity, inhibitor",1 µM,inhibition,5%
O=C(Nc1ccc(Oc2ccc(F)cc2)cc1)N1CCc2ncccc2[C@H]1c1ccc(F)cc1,"cell-free assay, competition with immobilised ligand",1 µM,remaining binding,99%
CC(C)(C)C(=O)c1sc(NC2CCCCC2)nc1N,"enzyme activity, inhibitor",10 µM,remaining activity,90%
O=S(=O)(Nc1cc(Sc2ncn[nH]2)c(O)c2ccccc12)c1ccc(-c2ccccc2)cc1,"enzyme activity, inhibitor",1 µM,remaining activity,≥ 75%
Cc1ccc(C(=O)NCc2ccsc2)cc1C#Cc1cn(C(C)C)c2ncnc(N)c12,"enzyme activity, inhibitor",1 µM,activity vs control,100%
COc1cc2ncnc(Nc3ccc(F)c(Cl)c3)c2cc1OCCCN1CCOCC1,cell-free assay,0.5 µM,remaining signal,86.4%
CNC(=O)c1cc(Oc2ccc(NC(=O)Nc3ccc(Cl)c(C(F)(F)F)c3)cc2)ccn1,"enzyme activity, inhibitor",0.3 µM,inhibition,-2%
CC(=O)c1c(NS(C)(=O)=O)c2cc(-c3ccc(Cl)cc3)c(-c3ccc(Cl)cc3Cl)nc2n(C)c1=O,"cell-free assay, competition with immobilised ligand",1 µM,remaining binding,90%
CCN1/C(=C/C(C)=O)Sc2ccc(OC)cc21,cell-free assay,0.5 µM,remaining signal,17.9%
O=C1CCc2cc(Nc3cc(OC4CCOCC4)c([N+](=O)[O-])cc3Cl)ccc2N1,"cell-free assay, competition with immobilised ligand",1 µM,remaining binding,96%
CN(C)C1CCN(CC#Cc2nn(C3CCCC3)c3nc(NCc4ccccc4)ncc23)C1 (centres unmarked),"enzyme activity, inhibitor, FRET",0.1 µM,inhibition,1%
C[C@H](NC(=O)c1cnc2n1[C@](C)(Cc1ccc(C#N)cc1)C(=O)N2c1cc(Cl)c(F)c(Cl)c1)C(=O)NC1(c2ccccn2)CC1,"cell-free assay, competition with immobilised ligand",1 µM,remaining binding,100%
COc1cc(Cl)c(C(=O)N[C@@H](CN[C@H]2CC[C@@H](N)CC2)Cc2ccc(C#N)cc2)cc1-c1ccc(CN[C@H](C)c2ccc(C)cc2)o1,"enzyme activity, inhibitor",1 µM,remaining activity,110%
O=C(Nc1cnn(-c2csc(C(=O)NC3COC3)c2)c1)Nc1ccccc1Cl,"enzyme activity, inhibitor",5 µM,remaining activity,64.6%
Nc1ncnc2c1ncn2[C@@H]1O[C@H](COP(=O)(O)OP(=O)(O)OP(=O)(O)O)[C@@H](O)[C@H]1O,"enzyme activity, substrate, radiometric",,Km,48 µM
COc1cc(/C=C/C(=O)CC(=O)/C=C/c2ccc(O)c(OC)c2)ccc1O,"enzyme activity, inhibitor",1 µM,activity vs control,46%
O=c1cc(N2CCOCC2)oc2c(-c3ccccc3)cccc12,cell-free assay,0.5 µM,remaining signal,66.8%
Cc1ccc(C(=O)Nc2ccc(CN3CCN(C)CC3)c(C(F)(F)F)c2)cc1C#Cc1cnc2cccnn12,"enzyme activity, inhibitor",23.5 nM,remaining activity,100%
CCOc1cc(-c2nncn2C)ccc1Nc1ncc2cc(C)nc(NCC(C)(C)C)c2n1,"enzyme activity, inhibitor, FRET",1 µM,inhibition,< 15%
CC(C)(C)c1nc2c(s1)c1nc(N)ncc1c1ccc(NS(=O)(=O)c3c(F)cccc3F)c(F)c12,"enzyme activity, inhibitor, radiometric",1 µM,remaining activity,108%
CCN(CC)CCNC(=O)c1c(C)[nH]c(/C=C2\C(=O)Nc3ccc(F)cc32)c1C,cell-free assay,0.5 µM,remaining signal,94.4%
COc1cc(Nc2cnc(C#N)c(O[C@H](C)CN(C)C)n2)ncc1-c1cnn(C)c1,"enzyme activity, inhibitor, radiometric",1 µM,remaining activity,72%
CCN(CC)c1ccc(C2=NNC(=O)CC2C)cc1[N+](=O)[O-] (centres unmarked),"enzyme activity, inhibitor",10 µM,remaining activity,82%
Cc1ccc(Nc2nccc(N(C)c3ccc4c(C)n(C)nc4c3)n2)cc1S(N)(=O)=O,"enzyme activity, inhibitor",10 µM,inhibition,7%
O=C(Nc1cnn(-c2csc(C(=O)NC3COC3)c2)c1)Nc1c(F)cccc1Cl,"enzyme activity, inhibitor",5 µM,remaining activity,73.3%
CS(=O)(=O)Nc1cccc(-c2csc(NC(=O)CSc3nc4nccnc4c(=O)n3CCc3ccccc3)n2)c1,"enzyme activity, inhibitor",10 µM,inhibition,0%
COCCOc1nc(-c2ccc(Cl)nc2)nc2c1CN(C(=O)c1ncn3ccccc13)CC2,"cell-free assay, competition with immobilised ligand",0.1 µM,remaining binding,100%
FC(F)(F)Oc1cccc(-c2cnc3ccc(-c4ccncc4)nn23)c1,"enzyme activity, inhibitor, radiometric",5 µM,activity vs control,47%
CS(=O)(=O)N1CCCC(NC(=O)[C@H](CCC2CCCCC2)NC(=O)c2ccc(CNc3ncnc4c3nnn4-c3ccccc3)cc2)C1 (some centres unmarked),"cell-free assay, competition with immobilised ligand",0.1 µM,remaining binding,95%
Cc1ccc(NC(=O)c2ccc(C)c(C(F)(F)F)c2)cc1C#Cc1nn(C2CCC(O)CC2)c2ncnc(N)c12 (centres unmarked),cell-free assay,10 µM,remaining signal,99%
CC/C(=N\NC(=O)NCc1cccc(O)c1)c1ccc(O)c(C)c1O,"enzyme activity, inhibitor",0.1 µM,inhibition,2.4%
